Experiments:
[1] = biological target: T1, D(2) dopamine receptor (Bos taurus, UniProt P20288); assay: Binding affinity of [3H]NPA to striatal Dopamine receptor D2
In short: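 Calf striatal membranes (homogenised in Tris salt buffer pH 7.4, preincubated 30 min at 35 °C, washed), 1.5–2 mg/tube. Competition with [3H]NPA (100 μL of 5 nM added to 1 mL) in 50 mM Tris-HCl, 1 mM EDTA, 4 mM MgCl2, 0.01% ascorbic acid, pH 7.2. Incubated 45 min at 25 °C. Nonspecific binding with 1 μM (+)-butaclamol. Filtration, scintillation counting; pIC50 as mean ± SEM.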

[2] = biological target: T1, D(2) dopamine receptor; assay: Binding affinity of [3H]spiroperidol to striatal Dopamine receptor D2 binding sites
In short: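 Calf striatal membranes, 1.5–2 mg/tube. Competition with [3H]spiroperidol (100 μL of 10 nM added to 1 mL) in Tris-HCl buffer with EDTA, NaCl, KCl, CaCl2, MgCl2, pH 7.2, run in triplicate. Incubated 40 min at 37 °C. Nonspecific binding with 1 μM (+)-butaclamol. GF/B filtration, scintillation counting; pIC50 as mean ± SEM.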

[3] = test system: Rattus norvegicus; assay: Effect of locomotor activity in reserpine pretreated rats at the dose of 50.0uM/Kg, sc ip after count of 30 minute; format: functional
In short: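 Rats given reserpine 5 mg/kg sc 18 h beforehand, then test drug sc immediately before the session. Photocell motility counts accumulated over 30 min, mean ± SEM, n = 3-4. In one arm haloperidol 0.3 mg/kg sc was given 30 min before drug. ANOVA with Fisher's test against controls.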

[4] = test system: Rattus norvegicus; assay: In vivo effect of 5-HTP accumulation in nonpretreated rat cortex at the dose of 50 umol/kg, sc; format: functional
In short: (§1)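 Untreated rats given test drug 50 μmol/kg sc 65 min before death, and NSD 1015 (decarboxylase inhibitor) 100 mg/kg ip 30 min before death. DOPA and 5-HTP in limbic, striatal and cortical regions measured by HPLC with electrochemical detection. Values are % of saline controls, mean ± SEM, n = 4. ANOVA with Fisher's test.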

[5] = test system: Rattus norvegicus; assay: In vivo effect of 5-HTP accumulation in nonpretreated rat limbic system at the dose of 50 umol/kg, sc; format: functional; in short: as §1
[6] = test system: Rattus norvegicus; assay: In vivo effect of 5-HTP accumulation in nonpretreated rat striatum at the dose of 50 umol/kg, sc; format: functional; in short: as §1
[7] = test system: Rattus norvegicus; assay: In vivo effect of DOPA accumulation in nonpretreated rat cortex at the dose of 50 umol/kg, sc ip; format: functional; in short: as §1
[8] = test system: Rattus norvegicus; assay: In vivo effect of DOPA accumulation in nonpretreated rat limbic system at the dose of 50 umol/kg, sc ip; format: functional; in short: as §1
[9] = test system: Rattus norvegicus; assay: Effect of locomotor activity in nonpretreated rats at the dose of 50.0uM/Kg, sc; format: functional
In short: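 Untreated rats given test drug sc 5 min before the session. Photocell motility boxes recorded accumulated counts over 30 min, with gross behaviour observed. Activity expressed as % of saline controls, mean ± SEM. ANOVA with Fisher's test.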

[10] = test system: Rattus norvegicus; assay: In vivo effect of DOPA accumulation in nonpretreated rat striatum at the dose of 50 umol/kg, sc ip; format: functional; in short: as §1
[11] = test system: Rattus norvegicus; assay: Effect of locomotor activity in reserpine pretreated rats at the dose of 25.0uM/Kg, sc ip after count of 30 minute; format: functional
In short: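 Reserpine 5 mg/kg sc given 18 h before; test drug sc immediately before session; haloperidol 0.3 mg/kg sc injected 30 min before test drug. Photocell motility boxes, accumulated counts over 30 min, with gross behaviour observed through mirror; mean ± SEM, n = 3-4; Anova with Fischer's test versus saline controls. Injection volume 5 mL/kg, near-neutral pH.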

T1 sequence (P20288 whole entry): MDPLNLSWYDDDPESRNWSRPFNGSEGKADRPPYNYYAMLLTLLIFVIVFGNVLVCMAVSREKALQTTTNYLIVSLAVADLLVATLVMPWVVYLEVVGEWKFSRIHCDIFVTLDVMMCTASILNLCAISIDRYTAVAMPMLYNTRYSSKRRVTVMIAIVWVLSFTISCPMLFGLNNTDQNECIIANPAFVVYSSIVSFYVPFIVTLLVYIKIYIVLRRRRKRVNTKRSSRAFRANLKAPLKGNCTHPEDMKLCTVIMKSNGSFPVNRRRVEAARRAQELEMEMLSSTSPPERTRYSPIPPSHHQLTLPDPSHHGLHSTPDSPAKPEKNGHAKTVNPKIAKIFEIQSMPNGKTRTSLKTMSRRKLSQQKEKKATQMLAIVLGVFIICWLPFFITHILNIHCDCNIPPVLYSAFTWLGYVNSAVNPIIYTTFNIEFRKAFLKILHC

| Structure (SMILES) | IC50 [1] [nM] | IC50 [2] [µM] | Activity [3] [µM/kg] | Control [4] [%] | Control [5] [%] | Control [6] [%] | Control [7] [%] | Control [8] [%] | Activity [9] [µM/kg] | Control [10] [%] | Activity [11] [counts/30 min] |
| --- | --- | --- | --- | --- | --- | --- | --- | --- | --- | --- | --- |
| CCCN(CCC)[C@@H]1Cc2cc(O)ccc2C[C@H]1C (racemic) | 1020 | 26.9 | 331 | 147 | 136 | 117 | 217 | 146 | 147 | 247 | – |
| O=C(CCCN1CCC(O)(c2ccc(Cl)cc2)CC1)c1ccc(F)cc1 [HALOPERIDOL] | – | – | – | – | – | – | – | – | – | – | 573 |

Source: ChEMBL document CHEMBL1124995, “Synthesis and pharmacology of the enantiomers of cis-7-hydroxy-3-methyl-2-(dipropylamino)tetralin” (J Med Chem, 1990)
